Data as given in ChEMBL document CHEMBL4808182, “Discovery of the Soluble Guanylate Cyclase Activator Runcaciguat (BAY 1101042)” (J Med Chem, 2021).

Legend:
[1] = target: T1, Guanylate cyclase soluble subunit alpha-1 (Rattus norvegicus) (UniProt P19686); assay: Activation of recombinant rat sGC alpha1 subunit expressed in CHO cells assessed as induction of [32P-cGMP] formation using alpha-[32P-GTP] as substrate measured after 6 mins by luminescence assay; assay type: cell-based; conditions: filed as activator
T1 sequence (whole entry): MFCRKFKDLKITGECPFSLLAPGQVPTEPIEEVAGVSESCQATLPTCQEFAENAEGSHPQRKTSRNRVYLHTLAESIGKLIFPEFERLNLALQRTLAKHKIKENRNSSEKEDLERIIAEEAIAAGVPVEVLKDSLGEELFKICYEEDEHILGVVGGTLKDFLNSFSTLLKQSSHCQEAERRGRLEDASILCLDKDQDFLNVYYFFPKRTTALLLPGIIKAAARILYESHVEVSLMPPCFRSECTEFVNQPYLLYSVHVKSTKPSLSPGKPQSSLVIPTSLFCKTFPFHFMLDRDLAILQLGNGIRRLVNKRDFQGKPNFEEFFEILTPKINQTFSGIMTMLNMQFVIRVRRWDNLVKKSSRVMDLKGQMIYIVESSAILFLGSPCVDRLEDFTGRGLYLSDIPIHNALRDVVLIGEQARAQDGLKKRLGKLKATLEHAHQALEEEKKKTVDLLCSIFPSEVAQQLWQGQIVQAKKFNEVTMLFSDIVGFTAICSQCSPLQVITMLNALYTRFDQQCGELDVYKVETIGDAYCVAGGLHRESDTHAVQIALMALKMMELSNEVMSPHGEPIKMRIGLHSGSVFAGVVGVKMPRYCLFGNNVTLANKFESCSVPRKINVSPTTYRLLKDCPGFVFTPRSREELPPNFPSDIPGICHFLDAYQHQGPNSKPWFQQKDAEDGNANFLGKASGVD

[2] = target: T1, Guanylate cyclase soluble subunit alpha-1 (Rattus norvegicus); assay: Activation of recombinant rat sGC alpha1 subunit expressed in CHO cells assessed as induction of [32P-cGMP] formation by measuring efficacy using alpha-[32P-GTP] as substrate measured after 6 mins by luminescence assay relative to control; assay type: cell-based
[3] = Clearance in Wistar rat at 0.3 mg/kg, iv measured up to 24 hrs by LC-MS analysis; assay type: ADME, organism-based; conditions: in vivo
Procedure, shortened: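 Rats dosed iv at 0.3 mg/kg; blood clearance determined.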

[4] = Plasma clearance in iv dosed Beagle dog measured up to 24 hrs by LC-MS analysis; assay type: ADME, organism-based, Canis lupus familiaris
[5] = Plasma clearance in iv dosed cynomolgus monkey measured up to 24 hrs by LC-MS analysis; assay type: ADME, organism-based, Macaca fascicularis
[6] = Volume of distribution at steady state in iv dosed Wistar rat measured up to 24 hrs by LC-MS analysis; assay type: ADME, organism-based; conditions: in vivo, read-out: Vdss
Procedure, shortened: (§1)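 Three animals per species and strain received an intravenous dose. Steady-state volume of distribution (L/kg) was derived from the blood concentration–time profile, alongside blood clearance and terminal half-life.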

[7] = Half life in iv dosed Wistar rat measured up to 24 hrs by LC-MS analysis; assay type: ADME, organism-based; conditions: in vivo
[8] = Oral bioavailability in Wistar rat measured up to 24 hrs by LC-MS analysis; assay type: ADME, organism-based; conditions: in vivo
[9] = Volume of distribution at steady state in iv dosed Beagle dog measured up to 24 hrs by LC-MS analysis; assay type: ADME, organism-based, Canis lupus familiaris; conditions: in vivo, read-out: Vdss; procedure, shortened: as §1
[10] = Half life in iv dosed Beagle dog measured up to 24 hrs by LC-MS analysis; assay type: ADME, organism-based, Canis lupus familiaris; conditions: in vivo
[11] = Oral bioavailability in Beagle dog measured up to 24 hrs by LC-MS analysis; assay type: ADME, organism-based, Canis lupus familiaris; conditions: in vivo
[12] = Activation of recombinant rat sGC expressed in CHO cells by luminescence assay; assay type: cell-based
Procedure, shortened: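 Stable CHO reporter cell line overexpressing rat sGC; cGMP formation read as luminescence. EC50 from concentration–response. MEC taken as lowest concentration giving at least threefold increase in basal luminescence.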

[13] = Induction of CYP3A4 in human hepatocytes using phenacetin as substrate incubated for 60 mins by LC-MS/MS analysis; conditions: 1 h

**Q.** With `Cc1c(CCC(=O)O)cccc1NC(=O)C(c1ccc(Cn2ncccc2=O)cc1)C1CCCC1` (racemic) as the compound, how does the MEC [1] read?
**A.** 1000 nM

**Q.** Which MEC [1] does the source give for `Cc1c(CCC(=O)O)cccc1NC(=O)C(c1ccc(CN2CCOC(c3ccccc3)=N2)cc1)C1CCCC1` (racemic) here?
**A.** 1000 nM

**Q.** Which MEC [1] does the source give for `Cc1c(CCC(=O)O)cccc1C(=O)NC(c1ccc(CN2N=C(c3ccccc3)OCC2=O)cc1)C1CCCC1` (centres undefined) here?
**A.** 3000 nM

**Q.** For `CCN(C)C(C(=O)Nc1cccc(CCC(=O)O)c1C)c1ccc(CN2N=C(c3ccccc3)OCC2=O)cc1` (centres undefined), which MEC [1] is on record?
**A.** 300 nM

**Q.** Which MEC [1] does the source give for `Cc1ccc(=O)n(Cc2ccc(C(C(=O)Nc3cccc(CCC(=O)O)c3C)C3CCCC3)cc2)n1` (racemic) here?
**A.** 30 nM

**Q.** Which MEC [1] does the source give for `Cc1c(CCC(=O)O)cccc1NC(=O)[C@H](c1ccc(CN2N=C(c3ccccc3)OCC2=O)cc1)C(C)C` here?
**A.** 30 nM

**Q.** Which MEC [1] does the source give for `C[C@H]([C@H](C(=O)Nc1cccc(CC2(C(=O)O)CC2)c1)c1ccc(Cl)cc1)C(F)(F)F` here?
**A.** 20 nM

**Q.** And the Efficacy [2]?
**A.** 4%

**Q.** Which MEC [1] does the source give for `C[C@H]([C@H](C(=O)Nc1cc(CC2(C(=O)O)CC2)ccc1Cl)c1ccc(Cl)cc1)C(F)(F)F` here?
**A.** 0.3 nM

**Q.** What about the Efficacy ([2]; filed as activator) of the same compound?
**A.** 63%

**Q.** And the clearance [3]?
**A.** 7.67 mL/min/kg

**Q.** And the clearance [4]?
**A.** 25 mL/min/kg

**Q.** And the clearance [5]?
**A.** 4 mL/min/kg

**Q.** What about the Vd [6] of the same compound?
**A.** 1.5 L/kg

**Q.** And the half-life [7]?
**A.** 4.3 h

**Q.** And the bioavailability [8]?
**A.** 84%

**Q.** What about the Vd [9] of the same compound?
**A.** 3 L/kg

**Q.** What about the half-life [10] of the same compound?
**A.** 11 h

**Q.** What about the bioavailability [11] of the same compound?
**A.** 57%

**Q.** Which results are given for `C[C@H]([C@H](C(=O)Nc1cccc(CC2(C(=O)O)CC2)c1Cl)c1ccc(Cl)cc1)C(F)(F)F`?
**A.** MEC [1]: 100 nM; Efficacy [2]: 19%

**Q.** Which MEC [1] does the source give for `CC(C)(Cc1cccc(NC(=O)[C@H](c2ccc(CN3N=C(c4ccccc4)OCC3=O)cc2)C2CCCC2)c1)C(=O)O` here?
**A.** 30 nM

**Q.** Which MEC [1] does the source give for `C[C@H]([C@H](C(=O)Nc1cccc(CCC(=O)O)c1)c1ccc(CN2N=C(c3ccccc3)OCC2=O)cc1)C(F)(F)F` here?
**A.** 3 nM

**Q.** And the clearance [3]?
**A.** 27 mL/min/kg

**Q.** And the clearance [4]?
**A.** 23.3 mL/min/kg

**Q.** And the clearance [5]?
**A.** 16.7 mL/min/kg

**Q.** What does the source list for `CC(C)C(CC(=O)O)c1ccc(Cl)c(NC(=O)[C@H](c2ccc(Cl)cc2)[C@@H](C)C(F)(F)F)c1` (stereo in doubt; 44a) [listing 1 of 2 here]?
**A.** MEC [1]: 6.5 nM; Efficacy ([2]; filed as activator): 58%

**Q.** Which MEC [1] does the source give for `Cc1c(CCC(=O)O)cccc1NC(=O)[C@H](c1ccc(Cl)cc1)[C@@H](C)C(F)(F)F` here?
**A.** 1000 nM

**Q.** What about the Efficacy [2] of the same compound?
**A.** 18%

**Q.** For `CC[C@@H](C)[C@H](C(=O)Nc1cccc(CCC(=O)O)c1C)c1ccc(CN2N=C(c3ccccc3)OCC2=O)cc1`, which MEC [1] is on record?
**A.** 1 nM

**Q.** With `Cc1c(C=C[C@H](c2ccc(CN3N=C(c4ccccc4)OCC3=O)cc2)C2CCCC2)cccc1CCC(=O)O` (mixture of isomers) as the compound, how does the MEC [1] read?
**A.** 300 nM

**Q.** With `C[C@H]([C@H](C(=O)Nc1cc(C2(CC(=O)O)CCC2)ccc1Cl)c1ccc(Cl)cc1)C(F)(F)F` as the compound, how does the MEC [1] read?
**A.** 1 nM

**Q.** And the Efficacy [2]?
**A.** 37%

**Q.** What about the EC50 ([12]; CHO) of the same compound?
**A.** 5 nM

**Q.** What about the Activity [13] of the same compound?
**A.** 256 nM

**Q.** Which MEC [1] does the source give for `Cc1c(CCC(=O)O)cccc1NC(=O)[C@H](c1ccc(Cn2nc(-c3ccccc3)ccc2=O)cc1)C1CCCC1` here?
**A.** 1 nM

**Q.** Which EC50 ([12]; cho) does the source give for `CC(C)C(CC(=O)O)c1ccc(Cl)c(NC(=O)[C@H](c2ccc(Cl)cc2)[C@@H](C)C(F)(F)F)c1` (stereo in doubt; 44a) [listing 2 of 2 here] here?
**A.** 28 nM

**Q.** What about the Activity [13] of the same compound?
**A.** 10 nM

**Q.** Which results are given for `O=C(Nc1cccc(CC2(C(=O)O)CC2)c1)[C@H](c1ccc(CN2N=C(c3ccccc3)OCC2=O)cc1)C1CCCC1`?
**A.** MEC [1]: 1 nM; clearance [3]: 55 mL/min/kg; clearance [4]: 13.7 mL/min/kg; clearance [5]: 30 mL/min/kg

**Q.** Which MEC [1] does the source give for `O=C(N[C@@H](CO)c1ccccc1)C(c1ccc(Cn2nc(-c3ccccc3)c3ccccc3c2=O)cc1)C1CCCC1` (some centres undefined) here?
**A.** 100 nM
